pIC50, pKi: −log10 of the molar value. In brackets after ≈: the same amount, converted by molar mass.
Experiments:
[1] = Displacement of [3H]-DTG from sigma2 receptor in guinea pig brain membranes incubated for 120 mins by liquid scintillation counting method; type: cell membranes, Cavia porcellus, Cell membrane
Procedure, shortened: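 Guinea pig brain membranes (200 μg) incubated with 10 nM [³H]-DTG in 50 mM Tris-HCl pH 8, σ1R masked with 400 nM (+)-SKF10047, at 25 °C for 120 min. Nonspecific binding defined by 10 μM haloperidol. Filtration, three washes with ice-cold 50 mM Tris-HCl pH 7.4, scintillation counting. Ki given as mean of two determinations.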

[2] = molecular target: T1, Sigma non-opioid intracellular receptor 1 (Homo sapiens, UniProt Q99720); assay: Displacement of [3H]-(+)-pentazocine from human sigma1 receptor expressed in HEK293 cell membranes incubated for 120 mins by liquid scintillation counting method; set-up: species or system Cell membrane
T1 sequence (Q99720 whole entry): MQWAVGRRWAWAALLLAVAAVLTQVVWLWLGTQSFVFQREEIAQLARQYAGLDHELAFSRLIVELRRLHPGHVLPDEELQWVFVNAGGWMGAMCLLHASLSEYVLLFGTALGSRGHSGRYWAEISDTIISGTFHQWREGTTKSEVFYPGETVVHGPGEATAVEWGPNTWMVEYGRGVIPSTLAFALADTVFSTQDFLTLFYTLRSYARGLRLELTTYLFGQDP

[3] = species: Cavia porcellus; assay: Displacement of [3H]-DTG from sigma2 receptor in guinea pig brain membranes at 1 uM incubated for 120 mins by liquid scintillation counting method relative to control; settings: Cell membrane
[4] = molecular target: Voltage-gated inwardly rectifying potassium channel KCNH2 (Homo sapiens, UniProt Q12809); assay: Inhibition of human ERG expressed in CHO cells by patch clamp assay; type: cell-based
Chain of Voltage-gated inwardly rectifying potassium channel KCNH2 (Q12809 whole entry): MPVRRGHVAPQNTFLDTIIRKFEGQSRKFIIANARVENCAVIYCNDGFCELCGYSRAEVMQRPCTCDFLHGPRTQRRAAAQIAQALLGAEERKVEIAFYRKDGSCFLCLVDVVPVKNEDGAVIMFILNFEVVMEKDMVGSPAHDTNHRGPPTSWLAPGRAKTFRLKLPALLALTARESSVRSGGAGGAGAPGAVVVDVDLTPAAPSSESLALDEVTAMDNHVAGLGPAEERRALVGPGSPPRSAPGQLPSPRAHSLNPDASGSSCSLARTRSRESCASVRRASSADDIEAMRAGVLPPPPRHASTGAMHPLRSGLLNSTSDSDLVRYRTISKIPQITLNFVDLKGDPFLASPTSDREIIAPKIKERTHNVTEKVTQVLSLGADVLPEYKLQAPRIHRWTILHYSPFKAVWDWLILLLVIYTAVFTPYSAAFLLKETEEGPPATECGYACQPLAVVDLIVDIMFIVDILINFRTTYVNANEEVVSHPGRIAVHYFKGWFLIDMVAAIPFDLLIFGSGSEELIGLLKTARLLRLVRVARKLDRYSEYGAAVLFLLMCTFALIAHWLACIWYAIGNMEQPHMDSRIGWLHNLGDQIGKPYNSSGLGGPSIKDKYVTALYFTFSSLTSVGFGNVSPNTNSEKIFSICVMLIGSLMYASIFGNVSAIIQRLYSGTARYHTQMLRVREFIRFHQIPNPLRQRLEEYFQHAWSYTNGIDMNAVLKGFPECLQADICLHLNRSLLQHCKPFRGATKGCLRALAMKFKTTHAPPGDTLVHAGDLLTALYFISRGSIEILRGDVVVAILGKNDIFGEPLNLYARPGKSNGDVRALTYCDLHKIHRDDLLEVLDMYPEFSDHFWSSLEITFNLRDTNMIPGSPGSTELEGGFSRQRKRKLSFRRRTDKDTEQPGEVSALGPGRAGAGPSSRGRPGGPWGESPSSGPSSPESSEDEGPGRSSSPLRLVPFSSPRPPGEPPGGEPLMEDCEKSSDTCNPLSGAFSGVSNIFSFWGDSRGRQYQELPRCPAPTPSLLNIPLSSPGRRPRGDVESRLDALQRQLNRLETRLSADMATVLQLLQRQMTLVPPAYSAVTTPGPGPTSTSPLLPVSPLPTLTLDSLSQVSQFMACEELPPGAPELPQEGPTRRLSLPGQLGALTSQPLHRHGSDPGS

[5] = Cmax in CD1 mouse at 10 mg/kg, po by HPLC-MS/MS analysis; type: ADME, organism-based; set-up: route oral, dose 10 mg/kg; settings: in vivo
Procedure, shortened: (§1)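 Male CD1 mice (25−30 g), groups of 16, given 10 mg/kg orally in 0.5% hydroxypropyl methylcellulose or 1 mg/kg iv in saline. Blood drawn at several times (saphenous vein or intracardiac puncture) into heparinized tubes. Plasma spun at 4 °C, stored at −80 °C, protein-precipitated and assayed by HPLC-MS/MS. Parameters from noncompartmental analysis of concentration−time curves; clearance expressed as % liver blood flow.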

[6] = AUC (0 to infinity) in CD1 mouse at 10 mg/kg, po by HPLC-MS/MS analysis; type: ADME, organism-based; set-up: time infinity, route oral, dose 10 mg/kg; settings: in vivo; procedure, shortened: as §1
[7] = Clearance in CD1 mouse at 10 mg/kg, po by HPLC-MS/MS analysis relative to liver blood flow; type: ADME, organism-based; settings: in vivo
[8] = Induction of CYP450 expression in human HepaRG cells at 50 uM; type: ADME, cell-based
Procedure, shortened: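 HepaRG cells exposed to compound at concentrations up to 50 μM; CYP induction assessed.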

[9] = tested on: HepG2; assay: Toxicity in human HepG2 cells assessed as reduction in cell viability up to 100 uM by MTT assay; type: cell-based
Procedure, shortened: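 HepG2 cells exposed to compound at up to 100 μM; viability read by MTT assay.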

[10] = Lipophilicity, logP of compound; type: physicochemical; settings: octanol/water
Procedure, shortened: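 Log P determined by a pHmetric technique on a GlpKa or Sirius-T3 instrument.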

[11] = Oral bioavailability in Wistar rat at 10 mg/kg by HPLC-MS/MS analysis; type: ADME, organism-based; settings: in vivo
Procedure, shortened: (§2)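 Male Wistar rats (250−300 g), groups of two, dosed orally at 10 mg/kg in 0.5% hydroxypropyl methylcellulose or iv at 1 mg/kg in saline. Serial blood into heparinized tubes (saphenous vein or cardiac puncture). Plasma kept at −80 °C and measured by HPLC-MS/MS after protein precipitation. Noncompartmental analysis gave parameters; clearance given as % liver blood flow.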

[12] = AUC (0 to infinity) in Wistar rat at 10 mg/kg, po by HPLC-MS/MS analysis; type: ADME, organism-based; set-up: route oral, time infinity, dose 10 mg/kg; settings: in vivo; procedure, shortened: as §2
[13] = Elimination half life in CD1 mouse at 10 mg/kg, po by HPLC-MS/MS analysis; type: ADME, organism-based; settings: in vivo, read-out: beta t1/2 (converted); procedure, shortened: as §1
[14] = Volume of distribution at steady state in CD1 mouse at 10 mg/kg, po by HPLC-MS/MS analysis; type: ADME, organism-based; settings: in vivo; procedure, shortened: as §1
[15] = tested on: Mus musculus; assay: Analgesic activity in orally dosed mouse model of […]-induced mechanical hypersensitivity-induced pain assessed as reduction in mechanical hypersensitivity at 80 mg/kg, po; type: functional; set-up: scale not given: the % may be the effect or the level left
[16] = Cmax in Wistar rat at 10 mg/kg, po by HPLC-MS/MS analysis; type: ADME, organism-based; set-up: route oral, dose 10 mg/kg; settings: in vivo; procedure, shortened: as §2
[17] = Clearance in Wistar rat at 10 mg/kg, po by HPLC-MS/MS analysis relative to liver blood flow; type: ADME, organism-based; settings: in vivo
[18] = molecular target: T1, Sigma non-opioid intracellular receptor 1; assay: Antagonist activity at human sigma1 receptor expressed in HEK293 cell membranes assessed as ratio of Ki without phenytoin/Ki with phenytoin by [3H]-(+)-pentazocine displacement assay; settings: Cell membrane, filed as antagonist
[19] = Permeability in human Caco-2 cells; type: ADME, cell-based; settings: read-out: permeability
[20] = Volume of distribution at steady state in Wistar rat at 10 mg/kg, po by HPLC-MS/MS analysis; type: ADME, organism-based; settings: in vivo; procedure, shortened: as §2
[21] = Genotoxicity in Salmonella typhimurium by Ames test; type: toxicity; settings: salmonella enterica subsp. enterica serovar typhimurium
[22] = tested on: Mus musculus; assay: Analgesic activity in orally dosed mouse model of intraplantar capsaicin-induced mechanical hypersensitivity-induced pain assessed as reduction in mechanical hypersensitivity; type: functional; settings: po
[23] = Oral bioavailability in CD1 mouse at 10 mg/kg by HPLC-MS/MS analysis; type: ADME, organism-based; settings: in vivo; procedure, shortened: as §1
[24] = Elimination half life in Wistar rat at 10 mg/kg, po by HPLC-MS/MS analysis; type: ADME, organism-based; settings: in vivo, read-out: beta t1/2 (converted); procedure, shortened: as §2
[25] = Aqueous solubility of compound; type: physicochemical
[26] = Thermodynamic solubility in pH 7.4 buffer; type: physicochemical; settings: read-out: Therm_solubility
[27] = Thermodynamic solubility in pH 2 buffer; type: physicochemical; settings: read-out: Therm_solubility

SMILES: Cc1cc(CCCCN2CCOCC2)nn1-c1ccc(Cl)c(Cl)c1
- pKi [1]: 6.94
- pKi [2]: 8.05

SMILES: O=C(CCCN1CCC(O)(c2ccc(Cl)cc2)CC1)c1ccc(F)cc1 [HALOPERIDOL]
- pKi [1]: 7.66

SMILES: Cc1cc(COCCN2CCOCC2)nn1C1CCCC1
- pKi [1]: < 5.00
- pKi [2]: 6.62

SMILES: Cc1cc(COCCN2CCNCC2)nn1-c1ccc(Cl)c(Cl)c1
- pKi [2]: 6.56

SMILES: Cc1cc(COCCN2CCOCC2)nn1-c1ccc(Cl)c(Cl)c1
- pKi [1]: 6.40
- pKi [2]: 7.85

SMILES: Cc1ccccc1NC(=N)Nc1ccccc1C [DITOLYLGUANIDINE]
- pKi [1]: 7.64

SMILES: CC(=O)N1CCN(CCOCc2cc(C)n(-c3ccc(Cl)c(Cl)c3)n2)CC1
- inhibition [3]: < 50%
- pKi [1]: < 6.00
- pKi [2]: 7.82
- pIC50 [4]: < 5.00

SMILES: Cc1cc(CCCN2CCOCC2)nn1-c1ccc(Cl)c(Cl)c1
- pKi [1]: 6.63
- pKi [2]: 8.30

SMILES: CC(=O)N1CCN(CCCOCc2cc(C)n(-c3ccc(Cl)c(Cl)c3)n2)CC1
- inhibition [3]: < 50%
- pKi [1]: < 6.00
- pKi [2]: 8.05
- pIC50 [4]: 5.39

SMILES: CC(=O)N1CCN(CCOCc2ccn(-c3ccc(F)c(F)c3)n2)CC1.Cl
- Cmax [5]: 771 ng/mL
- AUC(0-inf) [6]: 1430 ng·h/mL
- CL [7]: 89%
- Activity [8]: Non-Toxic
- Activity [9]: Non-Toxic
- logP [10]: 1.7
- bioavailability [11]: 60%
- pKi [1]: < 5.00
- AUC(0-inf) [12]: 2640 ng·h/mL
- half-life [13]: 204 min
- Vdss [14]: 4.4 L/kg
- Activity [15]: 95%
- Cmax [16]: 1180 ng/mL
- pKi [2]: 7.66
- pIC50 [4]: < 5.00
- CL [17]: 70%
- Ratio Ki [18]: 0.9
- Papp [19]: 51.5 ×10⁻⁶ cm/s
- Vdss [20]: 1.2 L/kg
- Activity [21]: Non-Toxic
- ED50 [22]: 33 mg/kg
- bioavailability [23]: 69%
- half-life [24]: < 60 min

SMILES: CC(C)=CCN1CC[C@]2(C)c3cc(O)ccc3C[C@H]1[C@H]2C [(+)-PENTAZOCINE]
- pKi [1]: 6.14

SMILES: CC(=O)N1CCN(CCOCc2cc(C)n(-c3ccc(F)c(F)c3)n2)CC1
- pKi [1]: < 5.00
- pKi [2]: 7.24
- pIC50 [4]: < 5.00

SMILES: Cc1cc(COCCN2CCCC2)nn1-c1ccc(Cl)c(Cl)c1
- pKi [1]: 7.57
- pKi [2]: 8.22
- pIC50 [4]: 5.29

SMILES: Cc1cc(COCCN2CCOCC2)nn1-c1ccc2ccccc2c1
- inhibition [3]: < 50%
- pKi [1]: < 6.00
- pKi [2]: 6.68

SMILES: Cc1cc(COCCN2C[C@@H](C)O[C@@H](C)C2)nn1-c1ccc(Cl)c(Cl)c1
- pKi [1]: 6.74
- pKi [2]: 8.52

SMILES: Cc1cc(COCCN2CCCCC2)nn1-c1ccc(Cl)c(Cl)c1
- pKi [1]: 7.55
- pKi [2]: 8.70

SMILES: Cc1cc(OCCN2CCOCC2)nn1-c1ccc2ccccc2c1
- inhibition [3]: < 50%
- solubility [25]: 200 µg/mL (≈ 593 µM)
- Cmax [5]: 622 ng/mL
- AUC(0-inf) [6]: 958 ng·h/mL
- CL [7]: 65%
- bioavailability [11]: 15%
- pKi [1]: < 6.00
- AUC(0-inf) [12]: 428 ng·h/mL
- solubility thermodynamic [26]: 230 µg/mL (≈ 682 µM)
- half-life [13]: 42 min
- Vdss [14]: 2.2 L/kg
- Activity [15]: 54%
- Cmax [16]: 301 ng/mL
- CL [17]: 109%
- Vdss [20]: 2.9 L/kg
- solubility thermodynamic [27]: 230 µg/mL (≈ 682 µM)
- bioavailability [23]: 34%
- half-life [24]: 72 min

SMILES: Clc1ccc(-n2ccc(COCCN3CCOCC3)n2)cc1Cl
- pKi [1]: 6.86
- pKi [2]: 8.70
